Only some compounds are listed: those with a hit (about 3% of all), similar ones and a draw of the others.
Pemphigus Ab inh: inhibitors of pemphigus antibody binding to human desmoglein-3; P32926; DSG3-coupled beads, scFv-anti-DSG3-GFP binding, flow cytometry; stronger effect = lower value; binding (percent of control), % at 10 µM; 0.48% of 310,000 active; AID 588358;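 active = binding more than 3 SD below its plate's average and above zero; inconclusive = below that plate limit but binding exactly zero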;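 note: hits lower antibody fragment binding to DSG3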
Myeloid diff MLP: myeloid differentiation induction. calls only at 10 µM. 1% of 360,000 active. ER-HoxA9 myeloid progenitors, lysozyme-GFP differentiation, flow cytometry;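 active = normalized GFP-positive differentiation at or above the plate's own cutoff, the solvent-only control mean plus 3 SD; inconclusive = no clear call, values can overlap the other calls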;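 note: cells exposed to compound for four days before flow analysis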
SENP1 FRET inh: blocks the human SENP1 SUMO protease catalytic domain; Q9P0U3; recombinant SENP1 catalytic domain, CyPet-SUMO1-YPet FRET cleavage; inhibition, % at 10 µM; 0.21% of 360,000 active; AID 624204;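 active = inhibition at least 30% at 10 µM, raw YFP signal under a set limit, fluorescence ratio 0.5 to 1.5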;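 note: 0% = enzyme with DMSO and 100% = no enzyme wells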
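Material – human SENP1 catalytic domain · Input – SENP1 enzyme, 20 pM final · Compound dosing – single concentration of 10 µM compound, 0.5% DMSO final · Timing – enzyme reaction for 50 min at room temperature, dark · Measured by – FRET fluorescence in CFP and YFP emission channels · Control set – no-enzyme wells low, DMSO-plus-enzyme wells high control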
Exocytosis inh: lytic granule exocytosis inhibition | inhibition, % at 10 µM | 0.66% of 360,000 active | TALL-104 LAMP-1 surface exposure, flow cytometry; cells stimulated with thapsigargin and PMA;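 active = inhibition above about 55%, limit read from the data; inconclusive = no clear call, values can overlap the other calls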
HNF4A DNA FP: change in binding of human HNF4 alpha to DNA; P41235; HNF4a-FITC DNA binding, fluorescence polarization, 1 h; activity change, % at 10 µM; 0.3% of 360,000 active; AID 1224865; in the data active = activity change above about 30%, passing the limit was not always enough
Target sequence (P41235 whole entry, looked up): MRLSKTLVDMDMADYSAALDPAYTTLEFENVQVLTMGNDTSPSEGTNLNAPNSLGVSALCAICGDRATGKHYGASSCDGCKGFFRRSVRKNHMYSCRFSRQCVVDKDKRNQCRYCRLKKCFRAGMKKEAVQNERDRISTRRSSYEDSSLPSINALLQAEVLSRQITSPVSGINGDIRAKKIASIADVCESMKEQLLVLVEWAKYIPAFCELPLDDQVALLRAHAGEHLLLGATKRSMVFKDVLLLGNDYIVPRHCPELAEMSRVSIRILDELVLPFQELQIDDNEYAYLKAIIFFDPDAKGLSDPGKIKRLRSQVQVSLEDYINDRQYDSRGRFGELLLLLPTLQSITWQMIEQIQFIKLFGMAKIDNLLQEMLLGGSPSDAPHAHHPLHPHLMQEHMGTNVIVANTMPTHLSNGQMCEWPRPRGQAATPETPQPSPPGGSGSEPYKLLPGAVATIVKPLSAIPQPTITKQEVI
Cardio protect: protects H9c2 cardiomyocytes from peroxide injury. 0.63% of 360,000 active. AID 588492. H2O2 injury protection, ATPLite, 2 h. protection from H2O2 cell death, % at 20 µM;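 active = compounds giving at least 50% protection of heart cells from peroxide-induced death in the single-dose screen, raw or plate-pattern-corrected value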;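 note: 0% = DMSO wells with peroxide and 100% = DMSO wells without peroxide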
Myeloid diff CP1: promotes myeloid progenitor differentiation; calls only; shares compounds with Myeloid diff MLP; 2% of 2,300 active; AID 651706; ER-HoxA9 myeloid progenitors, GFP/Mac1 double-positive flow;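 active = share of green or green-and-red cells above 9 and 9% in run 1 or 4 and 3% in run 2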
GFP autofluor: flagged as fluorescent in myeloid differentiation counter-screen. shares compounds with Myeloid diff MLP. AID 651707. fluorescence response, % (concentration not given with the values). 7.4% of 2,300 active. ER-HoxA9 myeloid progenitors, no estrogen, GFP autofluorescence flow cytometry; vehicle wells 0%, positive control 100%;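 active = over 5% cells positive for green fluorescent reporter, or over 2% positive for both it and APC stain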;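 note: range taken on the double positive population between DMSO and positive control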
Numbers without * were called inactive; i = inactive; ? = inconclusive; . = no result shown; + = active, no number.

SMILES	Pemphigus Ab inh	Myeloid diff MLP	SENP1 FRET inh	Exocytosis inh	HNF4A DNA FP	Cardio protect	Myeloid diff CP1	GFP autofluor
CCN1CCN(c2ccc(Cl)cc2NC(=O)c2ccc(-n3nc(C)cc3C)cc2)CC1	?	i	-0.2	-3.1	1.2	39.8	.	.
Cc1ccc(-c2nn(-c3ccccc3)cc2/C=C/C(=O)Nc2nccs2)cc1	101.0	i	-6.3	-1.7	-5.5	-1.5	.	.
CC1CC(C)CN(c2ncc3c(n2)CC(c2ccccc2)CC3=O)C1 (centres undefined)	71.5*	+	-3.9	0.2	0.8	6.0	i	0.0
Cc1cc(=O)[nH]c(SC(C)C(=O)Nc2cccc3ccccc23)n1 (centres undefined)	94.0	i	2.6	-2.0	-0.2	-0.3	.	.
O=Cc1cn(-c2ccccc2)nc1-c1ccc2c(c1)OCCO2	104.5	i	-1.0	21.0	9.2	-1.1	.	.
CN(C)CCN(Cc1cccs1)S(=O)(=O)c1csc(C(N)=O)c1	96.9	i	0.8	0.4	-0.3	0.8	.	.
O=C(N/N=C\CCc1ccccc1)c1ccco1	122.8	i	1.5	-3.0	1.8	-0.7	i	0.3
CCS(=O)(=O)c1nc(S(=O)(=O)c2ccc(Cl)cc2)c(N2CCC3(CC2)OCCO3)s1	100.2	i	0.4	1.2	-2.0	1.7	+	0.0
COc1cccc(/C(O)=C/c2nc3ccc(C(=O)NCCc4ccc(Cl)cc4)cc3[nH]c2=O)c1	96.0	+	-25.8	3.3	7.0	28.5	i	0.0
Cc1cc2c(cc1S(=O)(=O)CCC(=O)Nc1cccc(C(F)(F)F)c1)OCC(=O)N2	.	i	3.2	-1.8	2.4	-1.0	.	.
O=C(c1ccc2nc[nH]c2c1)N1CCN(c2cccc(C(F)(F)F)c2)CC1	112.0	i	-3.3	31.5	-3.2	4.1	.	.
COc1ccccc1NC(=O)CSc1nnnn1-c1ccc2c(c1)OCO2	85.9	i	3.8	0.3	0.6	-1.0	i	0.0
Cc1cc(N2CCN(c3nc4ccccc4s3)CC2)n2ncnc2n1	96.4	i	1.1	-0.7	6.2	-17.0	i	0.9
CCn1c(-c2ccccc2Cl)nn(CC(=O)Nc2cc(Cl)ccc2Cl)c1=S	110.9	i	1.0	0.0	-0.8	-3.3	i	0.0
Cc1ccc(CNC(=O)C(=O)NCC2OCCN2C(=O)c2cccs2)cc1 (centres undefined)	98.7	+	1.3	-6.8	0.9	1.1	i	0.0
CN(C(=O)Cc1c(C(=O)O)n(C)c2ccccc12)c1cccc(C(F)(F)F)c1	99.8	i	-4.4	-3.2	-2.1	-0.5	.	.
COc1ccc2cc(CN(CC3CCCO3)S(=O)(=O)c3ccccc3)c(=O)[nH]c2c1 (centres undefined)	103.3	+	3.5	2.3	-2.8	9.2	i	0.0
CSc1nc(N)c(C#N)c(-c2ccc(Cl)cc2)c1C#N	.	i	0.9	-1.6	3.2	-13.6	.	.
CC1(C)CC(=O)C=C(C#CC2(O)CCCCC2)C1	103.8	?	-0.1	-2.6	-8.2	-8.4	i	0.0
O=C(CSc1oc(-c2ccccc2)nc1S(=O)(=O)c1ccc(F)cc1)NCC1CCCO1 (centres undefined)	113.4	i	1.5	-0.6	6.3	-2.1	i	0.3
Cn1cc(C(=O)Nc2ccc(C#N)cc2)c2ccccc2c1=O	102.8	i	0.2	-0.1	1.5	10.0	.	.
COc1ccc(N2C(=O)CC(NCCNc3ccc([N+](=O)[O-])cn3)C2=O)cc1 (centres undefined)	96.1	i	1.3	-0.1	0.5	1.7	i	0.3
Cc1ccc(C(=O)c2c[nH]c3c(F)cc(F)cc3c2=O)cc1	100.4	i	-0.5	1.2	-0.2	4.1	.	.
CN1OC[C@@H]2CN(C(=O)CCc3ccccc3)[C@H](c3cccc(Oc4ccccc4)c3)C[C@@H]21	98.9	i	1.8	-1.3	1.3	14.0	i	0.6
